Data set [1] concerns the target T1, Nuclear receptor subfamily 1 group I member 2 (Homo sapiens, UniProt O75469).
T1 sequence (O75469 whole entry): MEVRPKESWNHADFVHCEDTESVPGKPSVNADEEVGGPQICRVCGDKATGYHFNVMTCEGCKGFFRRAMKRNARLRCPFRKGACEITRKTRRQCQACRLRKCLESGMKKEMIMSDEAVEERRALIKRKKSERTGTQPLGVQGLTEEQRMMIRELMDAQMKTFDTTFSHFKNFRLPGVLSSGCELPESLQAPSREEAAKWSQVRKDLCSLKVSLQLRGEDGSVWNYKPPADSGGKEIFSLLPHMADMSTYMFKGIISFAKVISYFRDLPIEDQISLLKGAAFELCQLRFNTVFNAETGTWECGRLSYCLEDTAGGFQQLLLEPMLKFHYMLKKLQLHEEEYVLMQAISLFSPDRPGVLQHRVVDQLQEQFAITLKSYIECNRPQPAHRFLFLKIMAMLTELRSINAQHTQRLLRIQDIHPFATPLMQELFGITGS
As to the kind of experiment: Antagonist activity at full length human PXR transfected in human HepG2 cells assessed as reduction in rifaximin-induced receptor transactivation at 50 uM after 18 hrs by luciferase reporter assay. Type of data set: cell-based. Particulars: hepg2, 18 h. The method in brief: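 HepG2 (5 × 10⁴ cells/well, MEM/10% FBS) transiently transfected with full-length human PXR, RXR, PXRE-luciferase reporter and Renilla vectors, then treated 18 h with rifaximin (10 μM) plus compound (50 μM). Luciferase read-out normalised as RLU/Renilla RRU; p < 0.05 significance.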

Data set [2] has as its target T1, Nuclear receptor subfamily 1 group I member 2. As to the kind of experiment: Transactivation of full length human PXR transfected in human HepG2 cells after 18 hrs by luciferase reporter assay relative to rifaximin. Type of data set: cell-based. The method in brief: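 In HepG2 transfected with hPXR, RXR, PXRE-luciferase and Renilla plasmids, cells were exposed 18 h to compound at 10 μM, or at 10, 25 and 50 μM for EC50 determination, alongside rifaximin (10 μM) as reference agonist. Firefly signal normalised to Renilla.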

Data set [3] shares this target. As to the kind of experiment: Transactivation of PXR in human HepG2 cells assessed as up regulation of CYP3A4 gene expression at 10 uM after 18 hrs by quantitative Real-time PCR analysis. The format is cell-based. As to conditions: hepg2, 18 h.
For data set [4], the system named is HepG2. As to the kind of experiment: Up regulation of full length PXR expression in human HepG2 cells at 10 uM after 18 hrs by quantitative real-time PCR analysis. The format is functional, cell-based.
The target of data set [5] is T1, Nuclear receptor subfamily 1 group I member 2. The data set is described as follows: Antagonist activity at full length human PXR transfected in human HepG2 cells assessed as reduction in rifaximin-induced receptor transactivation after 18 hrs by luciferase reporter assay. The format is cell-based. As to conditions: for inhibition (INH): human, hepg2, 18 h. The method in brief:
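Rifaximin-stimulated (10 μM) HepG2 transiently co-transfected with 75 ng pSG5-hPXRT1, 75 ng pSG5-RXR, 250 ng pGL3(henance)PXRE reporter and 100 ng pGL4.70-Renilla, then co-treated 18 h with compound at 10, 25 and 50 μM. Firefly luciferase RLU divided by Renilla RRU to normalise transfection efficiency; IC50 taken from concentration-response curve.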

Data set [6] has the same target. As to the kind of experiment: Antagonist activity against PXR in human HepG2 cells assessed as inhibition of rifaximin-induced CYP3A4 gene expression at 25 uM after 18 hrs by quantitative real-time PCR analysis. The format is cell-based. As to conditions: hepg2, 18 h.
Data set [7] has the same target. As to the kind of experiment: Activity at PXR in human HepG2 cells assessed as up regulation of rifaximin-induced PXR gene expression at 25 uM after 18 hrs by quantitative real-time PCR analysis. As to conditions: hepg2, 18 h.
A short description of data set [8]: Solubility of the compound. The format is physicochemical.
Data set [9] deals with HepG2. The data set is described as follows: Toxicity in human HepG2 cells expressing human full-length PXR assessed as reduction in cell viability at 50 uM. As to conditions: hepg2, 50 µM. Type of data set: cell-based.
In data set [10] the target is T1, Nuclear receptor subfamily 1 group I member 2. The data set is described as follows: Antagonist activity at PXR (unknown origin).

Results on 14 molecules are retold here after ChEMBL document CHEMBL3632562, “Diethylstilbestrol-scaffold-based pregnane X receptor modulators” (Eur J Med Chem, 2015).

Active and inactive are the calls of the source. No cut-off for these calls is given here.

As to `CC/C(=C(/CC)c1ccc(OCCOS(=O)(=O)[O-])cc1)c1ccc(OCCOS(=O)(=O)[O-])cc1.[Na+].[Na+]`, the “inhibition (INH)” value in data set [1] was “Not Active”.

In data set [2], `CC/C(=C(/CC)c1ccc(OC)cc1)c1ccc(OC)cc1` displayed an EC50 of 10.5 µM. Further, in data set [3], the outcome was Active. Also, in the data set on HepG2 [4], the outcome was Active.

As to `CC/C(=C(/CC)c1ccc(OCCCOS(=O)(=O)[O-])cc1)c1ccc(OCCCOS(=O)(=O)[O-])cc1.[Na+].[Na+]`, the “inhibition (INH)” value in data set [1] is on record as “Not Active”.

On to `CC/C(=C(/CC)c1ccc(OS(=O)(=O)[O-])cc1)c1ccc(OS(=O)(=O)[O-])cc1.[Na+].[Na+]`, for which the “inhibition (INH)” value in data set [1] is “Not Active”.

On to `CC/C(=C(/CC)c1ccc(O)cc1)c1ccc(O)cc1` [DIETHYLSTILBESTROL], for which, in [5], the IC50 was determined as 14.6 µM. The “inhibition (INH)” value in data set [5] is reported as “Dose-dependent effect”; in [6] it was “Active”; in [1], “Active”. The outcome in data set [7] was Active.

In data set [2], `CO[C@H]1/C=C/O[C@@]2(C)Oc3c(C)c(O)c4c(O)c(c5c(nc6cc(C)ccn65)c4c3C2=O)NC(=O)/C(C)=C\C=C\[C@H](C)[C@H](O)[C@@H](C)[C@@H](O)[C@@H](C)[C@H](OC(C)=O)[C@@H]1C` [RIFAXIMIN] showed an EC50 of 11.2 µM. In the data set with HepG2 [4], the result was Active.

Consider `CC/C(=C(/CC)c1ccc(OCCO)cc1)c1ccc(OCCO)cc1`, for which the IC50 in data set [5] was determined as 27.4 µM. Moreover, the “inhibition (INH)” value is “Dose-dependent effect” in [5], “Active” in [6] and “Active” in data set [1]. Besides, the outcome in [7] was Active.

Regarding `CC/C(=C(/CC)c1ccc(OCCCOC(C)=O)cc1)c1ccc(OCCCOC(C)=O)cc1`, in [1], the “inhibition (INH)” value is reported as “Active”.

For the molecule `CC/C(=C(/CC)c1ccc(OCCCCOC(C)=O)cc1)c1ccc(OCCCCOC(C)=O)cc1`, in data set [8], the solubility entry is given as “Insoluble”.

In the case of `CC/C(=C(/CC)c1ccc(OCCOC(C)=O)cc1)c1ccc(OCCOC(C)=O)cc1`, the “inhibition (INH)” value in data set [1] was “Active”.

As to `CC/C(=C(/CC)c1ccc(OCCCCO)cc1)c1ccc(OCCCCO)cc1`, the Activity entry in the data set on HepG2 [9] is listed as “Toxic”.

With `CC/C(=C(/CC)c1ccc(OCCCCOS(=O)(=O)[O-])cc1)c1ccc(OCCCCOS(=O)(=O)[O-])cc1.[Na+].[Na+]`, the “inhibition (INH)” value in data set [1] is given as “Not Active”.

The molecule `Cc1cc(-c2onc(C)c2C(=O)Sc2ccccc2)no1` returned an IC50 in data set [10] of 0.85 µM.

Turning to `CC/C(=C(/CC)c1ccc(OCCCO)cc1)c1ccc(OCCCO)cc1`, the Activity result in the data set on HepG2 [9] is recorded as “Toxic”.
